Reference: ChEMBL document CHEMBL1156265, “Furo[2,3-b]pyridine-based cannabinoid-1 receptor inverse agonists: synthesis and biological evaluation. Part 1” (Bioorg Med Chem Lett, 2010)
Blank lines part the entries; values can stand above or below the molecule they belong to.

Legend:
[1] = Ratio of drug level in brain to plasma in rat at 1 mg/kg, iv after 4 hrs; type: ADME, organism-based; parameters: dose 1 mg/kg, route intravenous
[2] = Plasma clearance in rat; type: ADME, organism-based
[3] = Bioavailability in rat; type: ADME, organism-based; details: in vivo
[4] = Half life in rat; type: ADME, organism-based; details: in vivo
[5] = Drug level in rat plasma at 1 mg/kg, iv after 4 hrs; type: ADME, organism-based; parameters: dose 1 mg/kg, route intravenous; details: read-out: Drug uptake
[6] = Drug level in rat brain at 1 mg/kg, iv after 4 hrs; type: ADME, organism-based; parameters: dose 1 mg/kg, route intravenous; details: read-out: Drug uptake
Rattus norvegicus [7] = test: Suppression of food intake in DIO rat at 1 mg/kg, po relative to control; type: functional
Outline: (§1)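 Acute study in diet-induced obese rats. A single oral dose was given and rats were monitored for 18 h. Food intake suppression and body weight change were measured relative to vehicle-treated controls.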

Rattus norvegicus [8] = test: Reduction of body weight in DIO rat assessed as weight change at 1 mg/kg, po after 18 hrs; type: functional; outline: as §1
Cannabinoid receptor 2 = Cannabinoid receptor 2 (Homo sapiens, UniProt P34972); test: Inhibition of human CB2 receptor
Cannabinoid receptor 1 = Cannabinoid receptor 1 (Homo sapiens, UniProt P21554); test: Inhibition of human CB1 receptor
[9] = Half life in dog; type: ADME, organism-based, Canis lupus familiaris; details: in vivo
Outline: (§2)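 PK in dog and rhesus macaque. Bioavailability, plasma clearance (mL/min/kg) and terminal half-life derived from plasma drug levels.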

[10] = Plasma clearance in dog; type: ADME, organism-based, Canis lupus familiaris; outline: as §2
[11] = Bioavailability in dog; type: ADME, organism-based, Canis lupus familiaris; details: in vivo; outline: as §2
[12] = Lipophilicity, log D of the compound; type: physicochemical; details: HPLC, pH 7.3
Rattus norvegicus [13] = test: Suppression of food intake in DIO rat at 1 mg/kg, po measured 18 hrs post dose on day 14 relative to control
Rattus norvegicus [14] = test: Reduction of body weight in rat at 1 mg/kg, po after 13 days relative to control; type: functional; parameters: scale not given: the % may be the effect or the level left
Outline: (§3)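 Chronic study in diet-induced obese rats with daily oral dosing at 1 mg/kg (for some compounds 0.1 and 0.3 mg/kg as well). Body weight change and cumulative food intake suppression were measured relative to vehicle. The 14-day study ended 18 h after the day-14 dose; one study ended on day 13.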

Rattus norvegicus [15] = test: Reduction of body weight in DIO rat assessed as weight change at 1 mg/kg, po daily measured 18 hrs post dose on day 14; type: functional; outline: as §3
[16] = Metabolic stability in human liver microsomes assessed as compound remaining after 60 mins; type: ADME, Microsome; details: read-out: Activity
Outline: (§4)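 Liver microsomes (monkey, human, rat, dog) were incubated with compound for 60 min. The read-out was percent parent remaining over the incubation time course.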

[17] = Metabolic stability in rat bile assessed as total recovery at 2 mg/kg, iv after 5 days; type: ADME, organism-based; parameters: dose 2 mg/kg, route intravenous; details: in vivo, 120 h
Outline: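 Radioactivity was collected in bile and urine for 120 h and expressed as percent of dose recovered.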

[18] = Metabolic stability in monkey liver microsomes assessed as compound remaining after 60 mins; type: ADME, Macaca fascicularis, Microsome; details: cynomolgus monkey, read-out: Activity; outline: as §4
[19] = Stability in phosphate buffer exposed to air assessed as degradation at pH 7.4 after 40 hrs; type: physicochemical; details: read-out: Activity
Outline: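 The compound was held in aqueous pH 7.4 phosphate buffer exposed to air for 40 h. The read-out was percent of material degraded to other products.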

[20] = Bioavailability in rhesus monkey; type: ADME, organism-based, Macaca mulatta; details: in vivo; outline: as §2
[21] = Half life in rhesus monkey; type: ADME, organism-based, Macaca mulatta; details: in vivo; outline: as §2
[22] = Plasma clearance in rhesus monkey; type: ADME, organism-based, Macaca mulatta; outline: as §2
Rattus norvegicus [23] = test: Suppression of food intake in DIO rat at 3 mg/kg relative to control; type: functional
[24] = Half life in rat at 3 mg/kg; type: ADME, organism-based; parameters: dose 3 mg/kg; details: in vivo

Chain of Cannabinoid receptor 1 (P21554 whole entry): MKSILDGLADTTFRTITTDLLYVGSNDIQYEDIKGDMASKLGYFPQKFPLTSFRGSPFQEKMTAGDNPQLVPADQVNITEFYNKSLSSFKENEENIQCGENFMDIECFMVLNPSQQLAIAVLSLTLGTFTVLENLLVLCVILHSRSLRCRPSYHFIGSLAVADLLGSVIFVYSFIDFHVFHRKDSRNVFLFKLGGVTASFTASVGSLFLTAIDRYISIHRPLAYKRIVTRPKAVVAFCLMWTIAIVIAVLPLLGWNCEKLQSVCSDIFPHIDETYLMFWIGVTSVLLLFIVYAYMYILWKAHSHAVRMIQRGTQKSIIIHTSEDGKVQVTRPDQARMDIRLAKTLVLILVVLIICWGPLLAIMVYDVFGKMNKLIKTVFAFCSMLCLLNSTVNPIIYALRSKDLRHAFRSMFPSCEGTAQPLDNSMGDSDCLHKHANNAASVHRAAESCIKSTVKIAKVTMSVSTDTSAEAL
Chain of Cannabinoid receptor 2 (P34972 whole entry): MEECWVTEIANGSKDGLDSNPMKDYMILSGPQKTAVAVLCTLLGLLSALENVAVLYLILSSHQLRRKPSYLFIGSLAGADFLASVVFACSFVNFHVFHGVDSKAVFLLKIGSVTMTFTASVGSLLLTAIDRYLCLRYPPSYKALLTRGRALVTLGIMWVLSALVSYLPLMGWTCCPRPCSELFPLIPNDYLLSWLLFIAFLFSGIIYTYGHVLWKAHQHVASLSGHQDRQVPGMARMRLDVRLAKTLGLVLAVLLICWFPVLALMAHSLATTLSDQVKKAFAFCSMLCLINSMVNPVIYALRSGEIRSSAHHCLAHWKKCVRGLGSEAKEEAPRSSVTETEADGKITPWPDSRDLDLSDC

SMILES: CC(C)(C)C(=O)c1oc2nc(-c3ccccc3Cl)c(-c3ccc(Cl)cc3)cc2c1N
Kp at 4 h [1]: 2.3
clearance [2]: 22 mL/min/kg
bioavailability [3]: 100%
half-life [4]: 2.8 h
concentration at 4 h [5]: 130 nM
concentration at 4 h [6]: 290 nM
Activity (Rattus norvegicus [7]): 33%
Activity (Rattus norvegicus [8]): -4 g
IC50 (Cannabinoid receptor 2): 1900 nM
IC50 (Cannabinoid receptor 1): 4.3 nM

SMILES: CNCC(=O)Nc1c(C(=O)C(C)(C)C)oc2nc(-c3ccccc3Cl)c(-c3ccc(Cl)cc3)cc12
IC50 (Cannabinoid receptor 2): 3300 nM
IC50 (Cannabinoid receptor 1): 1.2 nM

SMILES: CC(=O)Nc1c(C(=O)C(C)(C)C)oc2nc(-c3ccccc3Cl)c(-c3ccc(Cl)cc3)cc12
IC50 (Cannabinoid receptor 2): > 2000 nM
IC50 (Cannabinoid receptor 1): 0.58 nM

SMILES: CN(C)C(=O)Nc1c(C(=O)C(C)(C)C)oc2nc(-c3ccccc3Cl)c(-c3ccc(Cl)cc3)cc12
IC50 (Cannabinoid receptor 2): 1970 nM
IC50 (Cannabinoid receptor 1): 0.39 nM

SMILES: CC(C)C(=O)c1oc2nc(-c3ccccc3Cl)c(-c3ccc(Cl)cc3)cc2c1NC(=O)CO
half-life [9]: 52 h
Kp at 4 h [1]: 0.94
clearance [2]: 20 mL/min/kg
bioavailability [3]: 38%
half-life [4]: 3.3 h
concentration at 4 h [5]: 160 nM
concentration at 4 h [6]: 150 nM
clearance [10]: 4.9 mL/min/kg
Activity (Rattus norvegicus [7]): 37%
Activity (Rattus norvegicus [8]): -7 g
bioavailability [11]: 31%
IC50 (Cannabinoid receptor 2): 5100 nM
IC50 (Cannabinoid receptor 1): 0.4 nM

SMILES: CC(C)C(=O)c1oc2nc(-c3ccc(Cl)cc3Cl)c(-c3ccc(Cl)cc3)cc2c1N
IC50 (Cannabinoid receptor 2): 640 nM
IC50 (Cannabinoid receptor 1): 1.9 nM

SMILES: Nc1c(C(=O)c2ccccc2)oc2nc(-c3ccc(Cl)cc3Cl)c(-c3ccc(Cl)cc3)cc12
IC50 (Cannabinoid receptor 2): 440 nM
IC50 (Cannabinoid receptor 1): 3.5 nM

SMILES: CC(C)(C)C(=O)c1oc2nc(-c3ccccc3Cl)c(-c3ccc(Cl)cc3)cc2c1NC(=O)CO
half-life [9]: 11 h
Kp at 4 h [1]: 1.8
clearance [2]: 10 mL/min/kg
logD [12]: 6
Activity (Rattus norvegicus [13]): 19%
Activity (Rattus norvegicus [14]): 6%
bioavailability [3]: 32%
half-life [4]: 3.5 h
concentration at 4 h [5]: 49 nM
concentration at 4 h [6]: 86 nM
clearance [10]: 3 mL/min/kg
Activity (Rattus norvegicus [7]): 24%
Activity (Rattus norvegicus [8]): -6 g
bioavailability [11]: 42%
Activity (Rattus norvegicus [15]): -19 g
IC50 (Cannabinoid receptor 2): 3400 nM
IC50 (Cannabinoid receptor 1): 1.2 nM

SMILES: CC(C)(C)C(=O)c1oc2nc(-c3ccc(Cl)cc3Cl)c(-c3ccc(Cl)cc3)cc2c1N
half-life [9]: 7.9 h
remaining at 1 h [16]: 100%
Activity [17]: 41%
Kp at 4 h [1]: 1
remaining at 1 h [18]: 25%
degraded at 40 h [19]: 40%
bioavailability [20]: 11%
clearance [2]: 5.6 mL/min/kg
half-life [21]: 2.4 h
logD [12]: 6.7
Activity (Rattus norvegicus [13]): 19%
Activity (Rattus norvegicus [14]): 5.3%
bioavailability [3]: 59%
half-life [4]: 4.2 h
concentration at 4 h [5]: 220 nM
concentration at 4 h [6]: 220 nM
clearance [10]: 7.3 mL/min/kg
Activity (Rattus norvegicus [7]): 53%
Activity (Rattus norvegicus [8]): -5 g
bioavailability [11]: 63%
Activity (Rattus norvegicus [15]): -3 g
clearance [22]: 29 mL/min/kg
IC50 (Cannabinoid receptor 2): 440 nM
IC50 (Cannabinoid receptor 1): 5.5 nM

SMILES: CC(=O)Nc1c(C(C)=O)c(=O)n(C)c2nc(-c3ccc(Cl)cc3Cl)c(-c3ccc(Cl)cc3)cc12 [NAPHTHYRIDINONE]
Activity (Rattus norvegicus [23]): -68%
half-life [24]: > 8 h

Other lines, results leading:

IC50 (Cannabinoid receptor 2): 1000 nM
IC50 (Cannabinoid receptor 1): 13 nM
SMILES: CCC(=O)c1oc2nc(-c3ccccc3Cl)c(-c3ccc(Cl)cc3)cc2c1N

IC50 (Cannabinoid receptor 2): 1000 nM
IC50 (Cannabinoid receptor 1): 56 nM
SMILES: CC(=O)c1oc2nc(-c3ccc(Cl)cc3Cl)c(-c3ccc(Cl)cc3)cc2c1N

IC50 (Cannabinoid receptor 2): 1300 nM
IC50 (Cannabinoid receptor 1): 1.7 nM
SMILES: CC(C)C(=O)c1oc2nc(-c3ccccc3Cl)c(-c3ccc(Cl)cc3)cc2c1N

IC50 (Cannabinoid receptor 2): 360 nM
IC50 (Cannabinoid receptor 1): 17 nM
SMILES: CCC(=O)c1oc2nc(-c3ccc(Cl)cc3Cl)c(-c3ccc(Cl)cc3)cc2c1N

IC50 (Cannabinoid receptor 2): 2100 nM
IC50 (Cannabinoid receptor 1): 20 nM
SMILES: CC(C)(O)C(=O)c1oc2nc(-c3ccccc3Cl)c(-c3ccc(Cl)cc3)cc2c1N
